Measurements from different studies.
Effect on: binding
UCK2: Uridine-cytidine kinase 2 (UCK2, Homo sapiens, UniProt Q9BZX2)
PIKFYVE: 1-phosphatidylinositol 3-phosphate 5-kinase (PIKFYVE, Homo sapiens, UniProt Q9Y2I7)
mnmE: mnmE (Escherichia coli, UniProt P25522)
PIK3CB: Phosphatidylinositol 4,5-bisphosphate 3-kinase catalytic subunit beta isoform (PIK3CB, Homo sapiens, UniProt P42338)
NAD-dependent histone deacetylase SIR2: NAD-dependent histone deacetylase SIR2 (Saccharomyces cerevisiae S288c, UniProt P06700)

Nc1ccn([C@@H]2O[C@H](CO)[C@@H](O)[C@H]2O)c(=O)n1
Kd (UCK2; fluorescence): 3.7 nM

Cc1[nH]c2ccc(OC(C)C)cc2c1/C=C/C(=O)c1ccncc1
Kd (PIKFYVE; competition with immobilised ligand): 51 nM

COc1ccc(Nc2nnc(-c3ccc(C(=O)NO)cc3)o2)cc1
Kd (Glycogen synthase kinase-3 beta (GSK3B, Homo sapiens, UniProt P49841); SPR): 1000 nM

Nc1nc(=O)c2c([nH]1)NC[C@H](CNc1ccc(C(=O)N[C@@H](CCC(=O)O)C(=O)O)cc1)N2C=O
Kd (mnmE; ITC; pH 7.5): 260 nM

CCC(=O)N1CCC(C(=O)N(C)CC(=O)N2CCN(c3nc(-c4cnc(N)nc4C(F)F)nc(N4CCOCC4)n3)CC2)CC1
Kd (PIK3CB): 7.7 nM

CCCOc1ccc2[nH]c(C)c(/C=C/C(=O)c3ccncc3)c2c1
Kd (PIKFYVE; competition with immobilised ligand): 6.5 nM

Nc1nc2c(c(=O)[nH]1)N1CN(c3ccc(C(=O)N[C@@H](CCC(=O)O)C(=O)O)cc3)C[C@H]1CN2
Kd (mnmE; ITC; pH 7.5): 310 nM

O=c1ccn([C@@H]2O[C@H](CO)[C@@H](O)[C@H]2O)c(=O)[nH]1
Kd (UCK2; fluorescence): 5.8 nM

Cc1cc2nc3c(=O)[nH]c(=O)nc-3n(C[C@H](O)[C@H](O)[C@H](O)COP(=O)(O)OP(=O)(O)OC[C@H]3O[C@@H](n4cnc5c(N)ncnc54)[C@H](O)[C@@H]3O)c2cc1C
Kd (Ubiquitin-associated protein 2 (Homo sapiens, UniProt Q5T6F2); lysate): 45 nM

COc1ccc2[nH]c(C)c(/C=C/C(=O)c3ccncc3)c2c1
Kd (PIKFYVE; competition with immobilised ligand): 6.9 nM

COc1cc(Nc2ncc3c(n2)-c2ccc(Cl)cc2C(c2c(F)cccc2OC)=NC3)ccc1C(=O)O
Kd (Interleukin-1 receptor-associated kinase 3 (IRAK3, Homo sapiens, UniProt Q9Y616); lysate): 2200 nM

COC(=O)[C@@H](N)CCCCN
Kd (LRP1 (Homo sapiens, UniProt Q07954); fluorescence; pH 7.4): 370000 nM

Nc1ncnc2c1ncn2[C@@H]1O[C@H](COP(=O)(O)OP(=O)(O)OC[C@H]2OC(O)[C@H](O)[C@@H]2O)[C@@H](O)[C@H]1O (stereo partly shown)
Kd (NAD-dependent histone deacetylase SIR2; SPR): 2950 nM

C=CC(=O)N1CCC(C(=O)N(C)CC(=O)N2CCN(c3nc(-c4cnc(N)nc4C(F)F)nc(N4CCOCC4)n3)CC2)CC1
Kd (PIK3CB): 3.6 nM

NC(=O)c1ccc[n+]([C@@H]2O[C@H](COP(=O)([O-])OP(=O)(O)OC[C@H]3O[C@@H](n4cnc5c(N)ncnc54)[C@H](O)[C@@H]3O)[C@@H](O)[C@H]2O)c1
Kd (NAD-dependent histone deacetylase SIR2; SPR): 575 nM

Cc1cnc(-c2ccc(-c3ccc(NC(=O)Nc4c(F)cc(F)cc4F)cc3F)c3c2C(=O)NC3)[nH]1
Kd (Dual specificity mitogen-activated protein kinase kinase 1 (MAP2K1, Homo sapiens, UniProt Q02750); competition with immobilised ligand): 23 nM
